What was measured:
[1] = molecular target: T1, Polyunsaturated fatty acid 5-lipoxygenase (Rattus norvegicus, UniProt P12527); assay: inhibitory activity against 5-lipoxygenase in rat basophilic leukemia cell line.; format: cell-based, RBL-1
T1 sequence (P12527 whole entry): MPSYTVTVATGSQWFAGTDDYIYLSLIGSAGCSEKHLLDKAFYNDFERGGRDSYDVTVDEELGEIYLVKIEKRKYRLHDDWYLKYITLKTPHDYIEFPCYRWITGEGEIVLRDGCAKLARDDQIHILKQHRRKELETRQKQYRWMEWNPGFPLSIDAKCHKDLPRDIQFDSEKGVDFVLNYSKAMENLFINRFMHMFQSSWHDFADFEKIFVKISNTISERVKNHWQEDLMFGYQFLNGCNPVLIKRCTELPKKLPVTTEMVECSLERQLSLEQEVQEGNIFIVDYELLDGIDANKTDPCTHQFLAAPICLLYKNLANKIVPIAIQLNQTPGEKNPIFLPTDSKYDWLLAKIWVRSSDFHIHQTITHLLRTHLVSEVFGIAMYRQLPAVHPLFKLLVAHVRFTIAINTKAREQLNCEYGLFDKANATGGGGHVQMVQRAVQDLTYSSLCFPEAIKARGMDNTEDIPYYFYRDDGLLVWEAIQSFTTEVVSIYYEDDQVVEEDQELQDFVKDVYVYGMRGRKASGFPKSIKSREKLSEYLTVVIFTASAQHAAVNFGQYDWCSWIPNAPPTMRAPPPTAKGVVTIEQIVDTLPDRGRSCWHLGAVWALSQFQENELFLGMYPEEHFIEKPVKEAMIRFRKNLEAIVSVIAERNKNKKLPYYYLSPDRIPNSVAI

[2] = Inhibition of IL-1 beta biosynthesis in human monocytes; format: functional, cell-based
Method in brief: (§1)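 Human blood monocytes were isolated by ficoll-hypaque then elutriation and plated at 2×10^6 cells/mL in RPMI 1640 + 5% FBS. Compound in DMSO was added at 10, 3, 1, 0.3 and 0.1 μM for 1 h. Cells were then stimulated with Salmonella typhimurium LPS for about 20 h. Supernatant IL-1 was measured by ELISA and viability by MTT.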

[3] = tested on: Crotalus adamanteus; assay: Compound was evaluated for the inhibition of PLA2.; format: functional
[4] = molecular target: T2, Polyunsaturated fatty acid 5-lipoxygenase (Rattus norvegicus) (UniProt P12527)
T2 sequence (whole entry): T1 sequence (P12527 whole entry)

[5] = molecular target: Interleukin-1 beta (Homo sapiens) (UniProt P01584); assay: Compound was evaluated for the inhibition of IL-1 beta release by human monocytes.
[6] = tested on: Crotalus adamanteus; assay: Compound was evaluated for the inhibition of, PLA2.; format: functional
[7] = organism: Homo sapiens; assay: Compound was evaluated for the inhibition of, IL1-beta biosynthesis.; format: functional; method in brief: as §1
[8] = molecular target: T2, Polyunsaturated fatty acid 5-lipoxygenase (Rattus norvegicus); remark: listed apart in the source
[9] = molecular target: Cyclooxygenase (Bos taurus) (UniProt O62664+O62698)
[10] = molecular target: T2, Polyunsaturated fatty acid 5-lipoxygenase (Rattus norvegicus); assay: Compound was evaluated for the inhibition of 5-LO (lipoxygenase); format: functional
Method in brief: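 Enzyme source was a 1000g supernatant of homogenized RBL-1 cells, dosed to give 3300–3800 dpm net 5-HETE (9–20 μg cell protein/assay). Compound in 5% DMSO/0.2 M Tris pH 8.5 was preincubated with enzyme for 5 min at 37 °C in pH 7.0 phosphate buffer (EDTA, gelatin, glutathione, CaCl2, indomethacin). Then 0.042 mM [14C]arachidonic acid (final) was added, 2 min. Duplicates; IC50 by linear regression over three concentrations.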

[11] = organism: Homo sapiens; assay: Compound was evaluated for the inhibition of,IL-1beta biosynthesis.; format: functional; method in brief: as §1
[12] = tested on: Crotalus adamanteus; assay: Compound was evaluated for the inhibition of,PLA2.; format: functional

Chain of Interleukin-1 beta (Homo sapiens) (P01584 whole entry, looked up): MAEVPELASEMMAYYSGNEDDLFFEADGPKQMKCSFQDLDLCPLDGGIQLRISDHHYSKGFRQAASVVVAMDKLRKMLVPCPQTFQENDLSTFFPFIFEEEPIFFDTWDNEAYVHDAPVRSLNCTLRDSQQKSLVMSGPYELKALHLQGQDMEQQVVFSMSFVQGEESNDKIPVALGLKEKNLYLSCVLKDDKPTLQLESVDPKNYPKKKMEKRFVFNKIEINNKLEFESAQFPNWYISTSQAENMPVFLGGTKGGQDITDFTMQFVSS

O=C(/C=C\N(O)C1CCCCC1)c1ccc2ccccc2c1
IC50 [1]: 2.6 µM | IC50 [2]: > 10 µM

O=C(/C=C\N(O)Cc1ccc2ccccc2c1)C1CC1
IC50 [1]: 1.5 µM | IC50 [2]: 9.9 µM

CCCCCCCCCCN(O)/C=C\C(=O)c1ccc(F)cc1
IC50 [1]: 13 µM

O=C(/C=C\N(O)Cc1ccccc1)c1ccc2ccccc2c1
IC50 [2]: 5.4 µM

CC(=O)ON(/C=C\C(=O)c1ccc(F)cc1)Cc1ccccc1
IC50 [1]: > 25 µM | IC50 [2]: > 10 µM

COc1ccc2c(c1)c(CC(=O)O)c(C)n2C(=O)c1ccc(Cl)cc1
ID50 [3]: > 1000 µM | ID50 [4]: > 25 µM | ID50 [5]: > 30 µM

COc1ccccc1/C(O)=C/C=N/OCc1ccccc1
IC50 [1]: > 25 µM

C/C(=C/N(C)O)C(=O)c1ccc(OCc2ccccc2)cc1
IC50 [1]: 8.9 µM

O=C(/C=C\N(O)Cc1ccc(-c2ccccc2)cc1)C1CC1
IC50 [1]: 1.2 µM | IC50 [2]: > 10 µM

CC(=O)ON(/C=C\C(=O)c1ccc(-c2ccccc2)cc1)Cc1ccccc1
IC50 [1]: > 25 µM | IC50 [2]: > 10 µM

O=C(/C=C\N(O)Cc1ccccc1)c1ccc([N+](=O)[O-])cc1
IC50 [1]: 2.5 µM | IC50 [2]: 1.7 µM

O=C(/C=C\N(O)c1ccccc1)c1ccc2ccccc2c1
IC50 [1]: 0.81 µM

COc1ccccc1C(=O)/C=C\N(Cc1ccccc1)OC
IC50 [1]: > 25 µM

CC(=O)N(/C=C\C(=O)C(C)(C)C)OCc1ccccc1
IC50 [1]: > 25 µM

O=C(/C=C\N(O)Cc1ccc(-c2ccccc2)cc1)c1ccc(F)cc1
IC50 [1]: 3 µM | IC50 [2]: 5.2 µM

O=C1CCN(c2ccccc2)N1 [PHENIDONE]
ID50 [6]: > 1000 µM | ID50 [7]: >30 µM | ID50 [8]: 0.48 µM | ID50 [9]: 6.9 µM

O=C(/C=C\N(O)Cc1ccccc1)c1ccc(-c2ccccc2)cc1
IC50 [1]: 0.25 µM | IC50 [2]: 3.6 µM

O=C(/C=C\N(O)Cc1ccc(OCc2ccccc2)cc1)C1CC1
IC50 [1]: 2.6 µM

COc1ccc(C(=O)/C(=C\N(C)O)c2ccc(OC)cc2)cc1
IC50 [1]: > 25 µM

O=C(/C=C\N(O)Cc1ccccc1)c1ccncc1
IC50 [1]: 2 µM | IC50 [2]: 8.9 µM

CC(=O)ON(C)/C=C\C(=O)c1ccc(OCc2ccccc2)cc1
IC50 [1]: > 25 µM

CC(=O)ON(C)/C=C\C(=O)c1ccc(Cl)cc1
IC50 [1]: > 25 µM

COC(=O)/C=C\N(O)Cc1ccc(OCc2ccccc2)cc1
IC50 [1]: 4.8 µM

O=C(/C=C\N(O)C1CCCCC1)c1ccc(F)cc1
IC50 [1]: 0.27 µM | IC50 [2]: > 10 µM

CSc1ccc(C(=O)/C(=C\N(C)O)c2ccc(F)cc2)cc1
IC50 [1]: > 25 µM

CN(O)/C=C\C(=O)c1ccc(OCc2ccccc2)cc1 [listing 1 of 2 here]
IC50 [1]: 1.1 µM | IC50 [2]: > 10 µM

O=C(/C=C\N(O)Cc1ccc(Oc2ccccc2)cc1)C1CC1
IC50 [1]: 1.4 µM | IC50 [2]: > 10 µM

CC(=O)ON(/C=C\C(=O)C(C)(C)C)Cc1ccccc1
IC50 [1]: > 25 µM

O=C(/C=C\N(O)Cc1ccccc1)c1ccc(Cl)cc1
ID50 [10]: 1.5 µM | IC50 [1]: 1.5 µM | IC50 [2]: 2.1 µM | ID50 [3]: > 1000 µM | ID50 [9]: > 750 µM | ID50 [5]: 2.1 µM

CC(=O)ON(C)/C=C\C(=O)c1ccc([N+](=O)[O-])cc1
IC50 [1]: > 25 µM

O=C(/C=C\N(O)Cc1ccccc1)c1ccc(Cl)c(Cl)c1
IC50 [1]: 0.61 µM | IC50 [2]: 3.6 µM

CC(=O)ON(/C=C\C(=O)c1ccc(Cl)cc1)Cc1ccccc1
IC50 [1]: > 25 µM | IC50 [2]: > 10 µM

O=C(/C=C\N(O)Cc1ccc(-c2ccccc2)cc1)c1ccco1
IC50 [1]: 3.1 µM

CC(C)(C)/C(O)=C/C=N/OCc1ccccc1
IC50 [1]: > 25 µM

CON(/C=C\C(=O)c1ccc(F)cc1)Cc1ccccc1
IC50 [1]: > 25 µM | IC50 [2]: > 10 µM

CN(O)/C=C\C(=O)c1cc(C(F)(F)F)cc(C(F)(F)F)c1
IC50 [1]: 0.91 µM

O=C(/C=C\NOCc1ccccc1)c1ccc(F)cc1
IC50 [1]: > 25 µM

CN(O)/C=C\C(=O)c1ccc2ccccc2c1
IC50 [1]: 1.8 µM | IC50 [2]: > 10 µM

O=C(/C=C\N(O)CCc1ccccc1)c1ccc(F)cc1
IC50 [1]: 0.12 µM | IC50 [2]: > 10 µM

CN(O)/C=C\C(=O)Sc1ccc2ccccc2c1
IC50 [1]: 0.24 µM | IC50 [2]: > 10 µM

CCc1c(N(O)/C=C\C(=O)c2ccc3ccccc3c2)ccc2ccccc12
IC50 [1]: 0.75 µM

O=C(/C=C\N(O)Cc1ccc2ccccc2c1)c1ccc(F)cc1
IC50 [1]: 0.4 µM | IC50 [2]: 7.7 µM

CC(=O)ON(C)/C=C\C(=O)c1ccc(-c2ccccc2)cc1
IC50 [1]: > 25 µM

CN(O)/C=C\C(=O)c1ccc(OCc2ccccc2)cc1 [listing 2 of 2 here]
IC50 [1]: 1.9 µM

CC(=O)ON(/C=C\C(=O)c1ccc([N+](=O)[O-])cc1)Cc1ccccc1
IC50 [1]: > 25 µM | IC50 [2]: > 10 µM

CN(O)/C=C\C(=O)c1ccc([N+](=O)[O-])cc1
IC50 [1]: 1.5 µM | IC50 [2]: > 10 µM

CN(O)/C=C\C(=O)c1ccc(Cl)cc1
IC50 [1]: 0.55 µM | IC50 [2]: > 10 µM

O=C(/C=C\N(O)c1ccccc1)c1ccc(F)cc1
IC50 [1]: 0.2 µM | IC50 [2]: > 10 µM

CN(O)/C=C\C(=O)c1ccc(OCc2ccccn2)cc1
IC50 [1]: 10 µM

O=C(/C=C\N(O)Cc1ccc(-c2ccccc2)cc1)c1ccsc1
IC50 [1]: 3 µM

CC(C)(C)C(=O)/C=C\N(O)Cc1ccccc1
IC50 [1]: 5 µM | IC50 [2]: > 10 µM

C/C(=C/C(=O)c1ccc(F)cc1)N(O)Cc1ccccc1
IC50 [1]: 0.25 µM

CN(O)/C=C\C(=O)c1ccc(F)cc1
IC50 [1]: 5 µM | IC50 [2]: 5.5 µM

O=C(/C=C\N(O)Cc1ccccc1)c1c(Cl)cccc1Cl
IC50 [1]: 1.7 µM | IC50 [2]: > 10 µM

O=C(/C=C\N(O)Cc1ccccc1)c1ccc(F)cc1
IC50 [2]: 2.8 µM | ID50 [3]: > 1000 µM | ID50 [9]: > 750 µM | ID50 [5]: 2.8 µM

O=C(/C=C\NOCc1ccccc1)c1ccc(-c2ccccc2)cc1
IC50 [1]: > 25 µM

CN(O)/C=C\C(=O)c1ccc(-c2ccccc2)cc1
IC50 [2]: > 10 µM

CC(c1cc2ccccc2s1)N(O)C(N)=O (stereo unspecified) [ZILEUTON]
ID50 [11]: >30 µM | ID50 [12]: > 1000 µM | ID50 [9]: > 750 µM

CN(O)/C=C(\C(=O)c1ccccc1)c1ccccc1
IC50 [1]: > 25 µM

O=C(/C=C\N(O)Cc1ccc(-c2ccccc2)cc1)c1cccs1
IC50 [1]: > 25 µM
